The text below walks through data of ChEMBL document CHEMBL1208790, “Exploration of a new series of CCR5 antagonists: multi-dimensional optimization of a sub-series containing N-substituted pyrazoles” (Bioorg Med Chem Lett, 2010).

By logD is commonly meant the decadic logarithm of the distribution of all forms, ionised or not, between an organic phase and buffer at a given pH.

Structures are written as SMILES.

The series in a line: Lipophilicity, log D of the compound at pH 7 by shake flask method. The format is physicochemical. To be noted: buffer. The essentials: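 High-throughput shake-flask log D determination at pH 7.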
As for `Cc1nn(-c2ccccc2)c(C)c1C(=O)N1C[C@H]2CN(CC[C@H](NC(=O)C3CCCC3)c3ccccc3)C[C@H]2C1`, the logD is 2.92.
Next, `Cc1ncnc(C)c1C(=O)N1C[C@H]2CN(CC[C@H](NC(=O)C3CCCC3)c3ccccc3)C[C@H]2C1`: 1.37; `Cc1cc(C#N)nc(C)c1C(=O)N1C[C@H]2CN(CC[C@H](NC(=O)C3CCCC3)c3ccccc3)C[C@H]2C1`: 1.89.
For `Cc1ccnc(C)c1C(=O)N1C[C@H]2CN(CC[C@H](NC(=O)C3CCCC3)c3ccccc3)C[C@H]2C1`, the logD is 1.9.
